Hits are enriched below; roughly 6.4% of the tested compounds scored in any of these assays.
EBV gp42 block – Epstein-Barr virus gp42 inhibitors, primary screen, biochemical, uHTS, fluorescence polarization | AID 1085, 2008 | 0.42% of 220,000 active | Glycoprotein 42 (Epstein-Barr virus (strain AG876)), Q1HVG2 | inhibition, % (tested at 21.74 µM) | Fluorescence polarization binding assay, mP read-out; in the data active = inhibition above about 50%
Target sequence (Q1HVG2 whole entry, looked up): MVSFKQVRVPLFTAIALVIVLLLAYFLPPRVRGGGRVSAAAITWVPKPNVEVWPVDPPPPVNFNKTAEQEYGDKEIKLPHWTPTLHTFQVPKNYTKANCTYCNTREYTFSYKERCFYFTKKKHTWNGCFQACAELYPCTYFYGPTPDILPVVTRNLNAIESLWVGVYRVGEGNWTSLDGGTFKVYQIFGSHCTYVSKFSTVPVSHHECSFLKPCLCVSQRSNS
WT yeast gro inh – growth inhibition of WT strain, primary screen, mitochondrial fusion inhibitor project, WT and mutant strains, chemical genetic; mitochondrial fusion phenotypic screen; inhibition, % at 10 µM; 2.1% of 190,000 active; AID 1362, 2008; in the data active = inhibition above about 58%; tested in S. cerevisiae
MPTP inh – mitochondrial permeability transition pore inhibitors, primary screen, biochemical, isolated mouse mitochondria, absorbance; Ca2+ swelling absorbance, 30 min; 1.4% of 360,000 active; inhibition, % at 10 µM;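 active = inhibition of 50% or more, scaled per plate between neutral and stimulator controls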;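 also: 0% = DMSO wells given calcium and 100% = 1 mM EGTA wells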
CHOP inhibitor – inhibitors of CHOP promoter induction, primary screen, cell-based, unfolded protein response, luciferase reporter; 3.8% of 220,000 active; CHO-K1 CHOP-promoter luciferase, tunicamycin-induced, 15-18 h; inhibition, % at 10 µM;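 active = compounds that reduced the stress-induced luciferase reporter signal by more than about 70% of percent inhibition, limit read from the data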;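 also: 0% = tunicamycin plus vehicle and 100% = wells without tunicamycin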
TbMetRS inhib – T. brucei MetRS inhibitors, primary screen, biochemical, luminescence | methionyl-tRNA synthetase (Trypanosoma brucei brucei) | purified T. brucei MetRS, ATP depletion, Kinase-Glo luminescence | inhibition, % at 11.9 µM | 0.4% of 360,000 active | AID 624268, 2012;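 active = inhibition above a per-plate cutoff of the control wells' mean inhibition plus 3 SD, cut at about 5.5% in these data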;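 also: 0% = DMSO wells median and 100% = median of wells with control inhibitor compound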
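Measured by: Kinase-Glo luciferase luminescence reporting remaining unconsumed ATP. Material: purified T. brucei MetRS enzyme. Doses: 11.9 µM compound single dose, 0.9% DMSO. Medium: HEPES buffer containing pyrophosphatase, BSA, spermine, DTT. Times: 15 min preincubation, 2 h reaction, all 25 °C. Reagent: methionine, ATP and bulk E. coli tRNA.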
GRIN3A LBD mod – binders of NR3A ligand-binding domain, primary screen, biophysical, differential scanning fluorimetry, uHTS. Glutamate receptor ionotropic, NMDA 3A (GRIN3A) ligand-binding domain. NR3A LBD differential scanning fluorimetry, Tm shift; 0% = protein alone, 100% = glycine-bound protein. Tm shift relative to glycine control, % at 25 µM. 2.5% of 340,000 active. AID 1259313, 2017;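 active = melting temperature shift of at least 10% of the positive control shift, at one fixed dose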
* hit, by the source's call.

CCCC1CC(C)(c2csc(Nc3ccc(OCC)cc3)n2)OC1=O (stereo not drawn) was read as EBV gp42 block 5, WT yeast gro inh 69*, MPTP inh 7, CHOP inhibitor 56, TbMetRS inhib -1 and GRIN3A LBD mod -3.
COc1ccc(C/C(N)=N/OC(=O)c2ccc(Cl)cc2)cc1 was read as EBV gp42 block 0, WT yeast gro inh -20, MPTP inh 0, CHOP inhibitor -6, TbMetRS inhib 0 and GRIN3A LBD mod 3.
For OCC1(CCOc2ccccc2)CCN(Cc2cn[nH]c2-c2ccc(F)cc2)CC1 the results were EBV gp42 block 0, WT yeast gro inh 7, MPTP inh -1, CHOP inhibitor 5, TbMetRS inhib 0 and GRIN3A LBD mod -1.
O=C(O)/C=C/c1ccc(S(=O)(=O)NCc2ccco2)cc1 was read as EBV gp42 block -9, WT yeast gro inh 0, MPTP inh 0, CHOP inhibitor -12, TbMetRS inhib 0 and GRIN3A LBD mod 1.
Oc1ccccc1N1CCN(c2nc(-c3cccs3)nc3ccccc23)CC1 was read as EBV gp42 block -6, MPTP inh 5, CHOP inhibitor 54, TbMetRS inhib 0 and GRIN3A LBD mod 0.
Screening COc1ccc(/C=C(/NC(=O)c2ccccc2)C(=O)N2CCOCC2)cc1OC returned MPTP inh -1, TbMetRS inhib -1 and GRIN3A LBD mod 0.
`O=c1c2ccccc2nc(/C=C/c2ccc(O)cc2)n1CCc1ccccc1` gave EBV gp42 block 1, WT yeast gro inh 5, MPTP inh -15, CHOP inhibitor 74*, TbMetRS inhib 0 and GRIN3A LBD mod 20*.
Screening COc1cc(Br)cc(/C=C/c2ccc3cccc(O)c3n2)c1O returned MPTP inh 8, TbMetRS inhib -1 and GRIN3A LBD mod 34*.
`CN(C(=S)Nc1ccc(SC(F)F)cc1)C(c1ccccc1)c1ccccc1` gave MPTP inh 0, TbMetRS inhib 0 and GRIN3A LBD mod 3.
Oc1c(C=Nc2ccccc2)sc(=S)n1Cc1ccccc1 was read as EBV gp42 block -58, WT yeast gro inh 19, MPTP inh 2, CHOP inhibitor 80*, TbMetRS inhib 0 and GRIN3A LBD mod -6.
CCOC(=O)c1sc2ccccc2c1NC(=O)c1coc2ccccc2c1=O was read as EBV gp42 block -4, WT yeast gro inh 27, MPTP inh 4, CHOP inhibitor 21, TbMetRS inhib -1 and GRIN3A LBD mod -1.
For CCC1CCCCN1Cc1nc2c(c(=O)n(C)c(=O)n2C)n1Cc1ccccc1 (stereo not drawn) the results were EBV gp42 block 0, WT yeast gro inh 9, MPTP inh 0, CHOP inhibitor 83*, TbMetRS inhib 0 and GRIN3A LBD mod 4.
`COc1cccc(C2Nc3cc(Cl)c(S(N)(=O)=O)cc3S(=O)(=O)N2)c1` (stereo not drawn) gave EBV gp42 block -15, WT yeast gro inh 10, MPTP inh -2, CHOP inhibitor 42, TbMetRS inhib -1 and GRIN3A LBD mod 11*.
For CC(C)(C)c1cc(C(F)(F)F)nc(SCCCNC(=O)c2ccco2)n1 the results were EBV gp42 block -18, WT yeast gro inh 20, MPTP inh 6, CHOP inhibitor 86*, TbMetRS inhib -1 and GRIN3A LBD mod 1.
Screening O=C(/C=C/c1cccc(Cl)c1)NCc1ccncc1 returned EBV gp42 block 1, WT yeast gro inh 9, MPTP inh 1, CHOP inhibitor 9, TbMetRS inhib -1 and GRIN3A LBD mod -1.
For COc1ccc(CC(=O)Nc2ccc(-c3nc4cc(C)ccc4o3)c(O)c2)cc1OC the results were EBV gp42 block -106, WT yeast gro inh 14, MPTP inh 1, CHOP inhibitor -69, TbMetRS inhib 0 and GRIN3A LBD mod -6.
For O=C(NCc1ccccc1F)c1cccc(S(=O)(=O)NCc2ccccc2)c1 the results were MPTP inh 1, TbMetRS inhib 0 and GRIN3A LBD mod 6.
For CCc1nc(SCC(=O)Nc2c(C)nn(C)c2C)c2cnn(-c3ccccc3)c2n1 the results were EBV gp42 block -13, WT yeast gro inh -14 and CHOP inhibitor 90*.
Screening Cc1cccc(NC(=O)c2nc[nH]c2C(=O)N[C@@H](Cc2ccccc2)C(=O)OC(C)(C)C)c1 returned EBV gp42 block -4, MPTP inh 0, CHOP inhibitor 74*, TbMetRS inhib 0 and GRIN3A LBD mod -1.
